A selection: hits, their analogues and other compounds. The true share with any hit is near 3.7%.
Kir21 inh: inhibitors of mouse Kir2.1 inward-rectifier potassium channel; actives 0.85% (n = 310,000); AID 1672, 2009; HEK293-Kir2.1, FluxOR thallium flux fluorescence; stronger effect = lower value; B-score at 10 µM;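 active = fluorescence ratio B-score at or below minus 3 SD of library scores, with starting-brightness B-score within 2 SD, cut at about -4.2 in these data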;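 also: channel flux triggered by added potassium and thallium sulfate stimulus; B-score of peak minus minimum fluorescence over baseline after thallium stimulus; more negative B-score means stronger Kir2.1 block with less thallium influx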
KCNK9 inh: KCNK9 potassium channel inhibitors, primary screen, HEK293 cells, thallium flux; AID 488922, 2010; B-score at 10 µM; actives 1.2% (n = 310,000); FluxOR thallium flux fluorescence; stronger effect = lower value; Potassium channel subfamily K member 9 (Homo sapiens), Q9NPC2;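 active = ratio B-score over 3 SD below the library mean, with starting fluorescence within 5 SD of its mean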;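 also: negative B-score means less thallium flux so channel inhibition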
Target sequence (Q9NPC2 whole entry, looked up): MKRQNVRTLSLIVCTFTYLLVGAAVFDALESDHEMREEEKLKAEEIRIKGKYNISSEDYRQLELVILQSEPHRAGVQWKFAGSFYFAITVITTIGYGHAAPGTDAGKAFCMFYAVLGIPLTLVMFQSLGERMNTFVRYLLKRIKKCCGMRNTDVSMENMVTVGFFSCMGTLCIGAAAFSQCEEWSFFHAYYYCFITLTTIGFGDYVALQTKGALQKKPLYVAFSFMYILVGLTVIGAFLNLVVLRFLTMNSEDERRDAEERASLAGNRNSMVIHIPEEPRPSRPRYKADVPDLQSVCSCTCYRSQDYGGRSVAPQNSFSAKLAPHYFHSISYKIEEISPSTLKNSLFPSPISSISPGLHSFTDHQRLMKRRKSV
KCNQ1 act: potentiators or activators of KCNQ1 channel, primary screen, cell-based, thallium flux, high-throughput; Potassium voltage-gated channel subfamily KQT member 1 (Homo sapiens), P51787; CHO-K1 KCNQ1, thallium flux FluxOR fluorescence; stronger effect = higher value; B-score at 10 µM; actives 0.35% (n = 310,000);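 active = fluorescence ratio B-score, a plate-corrected score, at least three library SD, with initial intensity B-score within 5 SD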
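Assay system: CHO-K1 cells stably expressing KCNQ1; Medium: assay buffer with matched DMSO; Also added: K+/Tl+ depolarizing stimulus; Dosing: single dose; Timing: dye 90 min, compound 20 min, room temperature; Measured by: kinetic FluxOR thallium fluorescence, 10-s 1-Hz baseline, 110-s post-stimulus read; Read-out: peak-minus-minimum fluorescence over initial fluorescence, negative-control normalized, B-scored.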
KCNQ1 block: inhibitors of human KCNQ1 channel, primary screen, cell-based, thallium flux, high-throughput | CHO-K1 KCNQ1, FluxOR thallium flux fluorescence; stronger effect = higher value | actives 1.3% (n = 310,000) | B-score at 10 µM;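 active = compounds whose thallium flux B-score, printed positive for inhibition, exceeds three library SD while starting fluorescence stays within three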;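 also: channel opened by potassium depolarization with thallium stimulus after 20 min compound exposure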
hERG rescue: hERG rescue from dofetilide block, primary screen, cell-based, CHO-hERG, FluxOR thallium flux, dofetilide IC70; activation (rescue from dofetilide block), less the hit threshold, % at 10 µM; AID 1511, 2009; dofetilide IC70 present; actives 0.51% (n = 310,000);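 active = activation above the mean of controls blocked by dofetilide plus 5 SD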;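 also: thallium influx through hERG after potassium depolarization seen as dye fluorescence rise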
KCNK3 block: human KCNK3 channel inhibitors, primary screen, CHO cells, FluxOR thallium flux, B-score; Potassium channel subfamily K member 3 (Homo sapiens), O14649; B-score at 10 µM; actives 0.84% (n = 340,000); FluxOR fluorescence; stronger effect = lower value;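 active = B-score under library mean minus 4 SD, starting fluorescence ratio at most library mean plus 5 SD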;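 also: more negative B-score means stronger inhibition of thallium flux through KCNK3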
KCNK3 confirm: retest of human KCNK3 channel inhibitors, confirmation, CHO cells, FluxOR thallium flux, triplicate; shares compounds with KCNK3 block; FluxOR fluorescence; 0% buffer, 100% carvedilol maximal block; ratio percent of control, % at 10 µM; actives 99% (n = 2,400); AID 651638, 2012;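 active = ratio percent of control, averaged over triplicates, above buffer control mean plus 5 SD, cut at about 64% in these data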;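 also: ratio is the fluorescence rise from min to max over baseline after thallium stimulus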
KCNK3 noninduced: thallium flux inhibition in non-induced cells, primary screen, counter-screen for KCNK3 inhibitor project, cell-based, non-induced KCNK3 line, FluxOR thallium, triplicate. shares compounds with KCNK3 block. non-induced KCNK3 parental cells; stronger effect = lower value. thallium flux ratio (lower = more inhibition) at 10 µM. actives 40% (n = 2,400);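 active = thallium flux ratio, averaged over three wells, more than 5 SD below the buffer control mean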;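 also: host cells are CHO cells without KCNK3 induction; ratio is peak minus trough fluorescence over baseline then normalized to buffer controls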
* marks the source's active call; other numbers are inactive results.

`CCn1c(NCc2c[nH]c3ccccc23)nc2ccccc21` gave Kir21 inh -3.3, KCNK9 inh inactive, KCNQ1 act inactive, KCNQ1 block inactive, hERG rescue -12 and KCNK3 block inactive.
C#CCN1C=CC(=O)[C@@H](OC(=O)Nc2ccc(C)cc2)[C@H]1c1ccccc1Br was read as KCNK3 block inactive.
For Cc1ccc(C(=O)N2CCC(C(=O)c3ccc(F)cc3)CC2)cc1 the results were KCNK3 block inactive.
Screening CCOC(=O)c1c(NC(=O)CSc2nnc(CNc3ccc(Cl)cc3)o2)sc(C)c1C returned Kir21 inh -0.17, KCNK9 inh inactive, KCNQ1 act inactive, KCNQ1 block inactive, hERG rescue -12, KCNK3 block -9.6*, KCNK3 confirm 90* and KCNK3 noninduced inactive.
`Cc1ccc(S(=O)(=O)Nc2nc(-c3ccccc3)cs2)cc1` gave Kir21 inh -0.63, KCNK9 inh inactive, KCNQ1 act inactive, KCNQ1 block inactive, hERG rescue -11 and KCNK3 block inactive.
For CC(C)n1cc(-c2ccc(Cl)cc2)cc(C#N)c1=O the results were Kir21 inh 3.1, KCNK9 inh inactive, KCNQ1 act inactive, KCNQ1 block inactive, hERG rescue 0, KCNK3 block -10*, KCNK3 confirm 107* and KCNK3 noninduced inactive.
`c1ccc(-c2nc(NCCCn3ccnc3)c3ccccc3n2)cc1` gave Kir21 inh -1, KCNK9 inh inactive, KCNQ1 act inactive, KCNQ1 block inactive, hERG rescue -31, KCNK3 block -11*, KCNK3 confirm 100* and KCNK3 noninduced 0.15*.
Screening CCn1c2ccccc2c2cc(/C=N/NC(=O)c3ccncc3)ccc21 returned Kir21 inh 0.08, KCNK9 inh inactive, KCNQ1 act inactive, KCNQ1 block inactive, hERG rescue -15, KCNK3 block -11*, KCNK3 confirm 116* and KCNK3 noninduced 0.14*.
Cc1ccc(S(=O)(=O)N(C)CC(O)Cn2c3ccccc3c3ccccc32)cc1 (stereo not given) was read as Kir21 inh -1.7, KCNK9 inh inactive, KCNQ1 act inactive, KCNQ1 block inactive, hERG rescue 1 and KCNK3 block inactive.
`Cc1ccc(C(=O)Oc2ccc3ccc(=O)oc3c2)cc1` gave Kir21 inh -2.4, KCNK9 inh inactive, KCNQ1 act inactive, KCNQ1 block inactive, hERG rescue -4 and KCNK3 block inactive.
`Cc1cccn2c(=O)c(/C=C(\C#N)C(N)=O)c(N3CCN(c4cccc(Cl)c4)CC3)nc12` gave Kir21 inh 1.4, KCNK9 inh -7.2*, KCNQ1 act inactive, KCNQ1 block inactive, hERG rescue -5, KCNK3 block -10*, KCNK3 confirm 102* and KCNK3 noninduced inactive.
For Cc1cccc(C)c1OCc1cc(C(=O)N2CCCC2c2nonc2C)no1 (stereo not given) the results were Kir21 inh -0.06, KCNK9 inh inactive, KCNQ1 act inactive, KCNQ1 block inactive, hERG rescue -8, KCNK3 block -9.4*, KCNK3 confirm 108* and KCNK3 noninduced inactive.

High-throughput results as filed in PubChem BioAssay.
